Assay [1] in a line: reducers of endogenous Her2 protein level, primary screen, SKBR3 breast tumor cells, AlphaScreen, ATP viability (AID 461;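 active means Her2 level under about 52% in both replicate screens, with viability over 70% of control, limit read from the data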;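 on Her2 level: lower value means less Her2 protein in the cells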;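 on viability: percent of carrier control wells set as 100% viability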). Conditions: 18-24 h, measured here: SKBR3 viability, ATP luminescence, at 10 µM.
Assay [2] concerns the target Receptor tyrosine-protein kinase erbB-2 (Homo sapiens) (UniProt P04626). The assay is described as above. The note with it: 18-24 h, at 10 µM, stronger effect = lower value.
Assay [3] is described as follows: SK-BR-3 cell growth inhibitors, pilot screen, 24 h, human (AID 572;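 active means viability at or below 10% of carrier control in both of two separate runs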;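 further: compound exposure lasted between 18 and 24 h rather than exactly 24 h; 100% = carrier-treated control wells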). Conditions: SK-BR-3 viability, CellTiter-Glo luminescence, at 10 µM, stronger effect = lower value.
A short description of assay [4]: HUVEC growth inhibition – cell-based, human, primary screen (AID 575;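 active means viability at or below 30% in both replicate assays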;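 further: 100% = median of untreated cell wells with 0.1% DMSO on each plate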). The note with it: HUVEC proliferation, CellTiter-Glo luminescence, 72 h; at 10 µM; stronger effect = lower value. An outline of the steps:
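Test system: primary human umbilical vein endothelial cells; medium: endothelial basal medium with 2% FBS plus growth supplements; dosing: 10 µM compound only; times: 72 h treatment at 37 °C; signal: CTG luminescence; read-out: % viability relative to median vehicle-well signal on each plate; control set: vehicle and MePR control wells; plate: 384-well, collagen-coated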
For orientation: Cellular ATP, detected with luciferase, serves as a proxy for viable cell number.

Assay [5] can be described thus: growth inhibitors of H69AR lung tumor, primary screen, human, duplicate replicates (AID 580;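 active means viability at or under a set limit in both replicates, limit being median viability minus 3 SD, cut at about 48% in these data, passing the limit was not always enough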;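 further: 100% = mean luminescence of untreated wells and 0% = no signal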). Conditions: H69AR lung tumor cells viability, ATP luminescence, 72 h; at 10 µM; stronger effect = lower value.
Assay [6] in a line: reversal of MRP1-mediated doxorubicin resistance, pilot screen, H69AR cells, doxorubicin co-treatment (AID 601). The note with it: CellTiter-Glo, 72 h, at 10 µM; for differential viability (reversal): stronger effect = higher value.
Assay [7] in a line: 384-well plate pilot, post-Golgi transport modulator project, inhibition of yeast transport mutant growth (AID 636; in the data active means inhibition above about 31%). The note with it: absorbance 615 nm, about 18 h, stronger effect = higher value.
Assay [8] can be described thus: growth suppression of yeast trafficking mutant, preliminary HTS, modulators of trafficking downstream of Golgi apparatus project, 1536-format plate, OD 615 nm (AID 637; in the data active means inhibition above about 30%). Conditions: yeast transport mutant growth, absorbance 615 nm, 18 h; stronger effect = higher value.
Where [9] appears, read: H69AR cells + 2 uM doxorubicin, measured here: viability with 2 uM doxorubicin, stronger effect = lower value.
The mark [10] stands for this setting: H69AR cells, compound alone cytotoxicity.

The source made the active and inactive calls.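 How the source made its calls, unless noted: active means viability loss from added drug above about 55%, and viability with drug at most 40%, in both replicates (limit read from the data, passing the limit was not always enough); inconclusive means both conditions met in only one replicate; inactive means neither replicate meets both conditions.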

Chain of Receptor tyrosine-protein kinase erbB-2 (Homo sapiens) (P04626 whole entry, looked up): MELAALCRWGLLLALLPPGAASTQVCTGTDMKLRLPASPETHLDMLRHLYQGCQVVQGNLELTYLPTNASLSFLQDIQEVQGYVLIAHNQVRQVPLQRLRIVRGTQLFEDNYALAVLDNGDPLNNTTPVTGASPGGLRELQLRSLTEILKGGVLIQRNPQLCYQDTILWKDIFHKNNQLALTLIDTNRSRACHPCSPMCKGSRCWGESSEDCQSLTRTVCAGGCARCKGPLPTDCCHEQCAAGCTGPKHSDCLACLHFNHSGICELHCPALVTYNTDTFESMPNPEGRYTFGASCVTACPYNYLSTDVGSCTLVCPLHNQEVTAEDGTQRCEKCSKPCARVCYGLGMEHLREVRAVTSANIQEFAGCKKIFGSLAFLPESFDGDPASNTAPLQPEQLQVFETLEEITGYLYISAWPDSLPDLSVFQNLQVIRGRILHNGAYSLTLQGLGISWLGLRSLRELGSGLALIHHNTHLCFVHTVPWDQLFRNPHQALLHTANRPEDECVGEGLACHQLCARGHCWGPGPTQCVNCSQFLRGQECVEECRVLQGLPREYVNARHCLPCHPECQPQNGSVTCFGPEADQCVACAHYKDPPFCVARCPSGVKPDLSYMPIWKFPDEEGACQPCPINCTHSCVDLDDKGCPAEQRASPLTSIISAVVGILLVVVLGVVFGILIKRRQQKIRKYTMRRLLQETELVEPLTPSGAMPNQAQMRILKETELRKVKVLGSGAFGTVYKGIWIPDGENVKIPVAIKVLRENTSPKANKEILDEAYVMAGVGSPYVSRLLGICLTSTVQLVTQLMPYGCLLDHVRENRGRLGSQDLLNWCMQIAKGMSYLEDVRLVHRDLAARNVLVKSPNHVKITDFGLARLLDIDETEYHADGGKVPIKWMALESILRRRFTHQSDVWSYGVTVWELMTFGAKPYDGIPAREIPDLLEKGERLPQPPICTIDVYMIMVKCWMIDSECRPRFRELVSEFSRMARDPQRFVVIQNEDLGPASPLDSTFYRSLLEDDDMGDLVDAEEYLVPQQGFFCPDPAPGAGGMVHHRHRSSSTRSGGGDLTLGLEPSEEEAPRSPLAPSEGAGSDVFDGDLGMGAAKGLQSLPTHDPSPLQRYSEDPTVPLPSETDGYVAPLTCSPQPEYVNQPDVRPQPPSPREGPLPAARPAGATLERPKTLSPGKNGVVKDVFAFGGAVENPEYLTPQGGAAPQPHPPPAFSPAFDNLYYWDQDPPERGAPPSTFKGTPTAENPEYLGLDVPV

For the compound `Cc1cc(-c2ccccc2)nc2cc(C(N)=O)nn12`, the viability (in general, a read-out of living cells in per cent, often relative to untreated cells) in assay [1] was 102%; in assay [3], 102% (inactive); in assay [4], 101% (inactive); in assay [5] it was 96% (inactive); in assay [6] (setting [9]), 87.1%; in assay [6] (setting [10]), 96%. In assay [2], the Her2 level was 94% (inactive). For the same compound, in assay [6] (H69AR cells + 2 uM doxorubicin), the differential viability (reversal) is 8.83% (inactive). Besides, the inhibition (as a rule, the relative decrease from the control value, in per cent) in assay [7] is -2.63% (inactive); in assay [8], 1.61% (inactive).

With `Cn1c(=O)c(C(=S)NC(=O)C2CC2)c(N)n(Cc2ccccc2)c1=O`, the viability was 70.5% in assay [1]; 70.5% (inactive) in assay [3]; 59.9% (inactive) in assay [4]; 78.1% (inactive) in assay [5]; 84.7% in assay [6] (setting [9]); 78.1% in assay [6] (setting [10]). Also, the Her2 level in assay [2] is 74.5% (inactive). Moreover, the differential viability (reversal) in assay [6] (H69AR cells + 2 uM doxorubicin) was -6.6% (inactive). Also, the inhibition is -1.05% (inactive) in assay [7] and -3.65% (inactive) in assay [8].

Regarding `CCSc1nc2ccccc2n1CCC(=O)O`, the viability was 99% in assay [1]; 99% (inactive) in assay [3]; 101% (inactive) in assay [4]; 109% (inactive) in assay [5]; 93.4% in assay [6] (setting [9]); 109% in assay [6] (setting [10]). Further, in assay [2], the Her2 level was 91.5% (inactive). For the same compound, the differential viability (reversal) in assay [6] (H69AR cells + 2 uM doxorubicin) is 15.9% (inactive). Besides, the inhibition in assay [7] was -5.21% (inactive); in assay [8] it was 1.11% (inactive).

Consider `COc1ccc(C2(C(=O)Nc3c(C)n(C)n(-c4ccccc4)c3=O)CCCC2)cc1OC`, for which the viability is 94% in assay [1]; 94% (inactive) in assay [3]; 98.5% (inactive) in assay [4]; 106% (inactive) in assay [5]; 84.1% in assay [6] (setting [9]); 106% in assay [6] (setting [10]). In addition, the Her2 level in assay [2] is 91.5% (inactive). Besides, the differential viability (reversal) in assay [6] (H69AR cells + 2 uM doxorubicin) was 21.9% (inactive). Further, the inhibition in assay [7] is -2.4% (inactive); in assay [8] it was 1.43% (inactive).

In the case of `Cc1nc(N2CCN(c3ncccn3)CC2)c2oc3ccccc3c2n1`, the viability is 85% in assay [1]; 85% (inactive) in assay [3]; 83.9% (inactive) in assay [4]; 99.4% (inactive) in assay [5]; 111% in assay [6] (setting [9]); 99.4% in assay [6] (setting [10]). The Her2 level in assay [2] was 106% (inactive). Besides, in assay [6] (H69AR cells + 2 uM doxorubicin), the differential viability (reversal) was -11.8% (inactive). Also, the inhibition in assay [7] is -5.47% (inactive); in assay [8] it was -2.06% (inactive).

In the case of `O=C(NCC(c1cccnc1)N1CCN(c2ccc(F)cc2)CC1)OCc1ccccc1` (stereo not given), the viability in assay [1] is 101%; in assay [3], 101% (inactive); in assay [4] it was 85% (inactive); in assay [5], 91.8% (inactive); in assay [6] (setting [9]) it was 95%; in assay [6] (setting [10]), 91.8%. Besides, in assay [2], the Her2 level was 66% (inactive). In assay [6] (H69AR cells + 2 uM doxorubicin), the differential viability (reversal) was -3.13% (inactive). The results for the inhibition in assay [7] and in assay [8] were -2.57% (inactive) and 32.9% (active), respectively.

In the case of `CCOC(=O)CSc1nc2ccccc2c(=O)n1NC(=O)c1ccccc1`, the viability in assay [1] was 120%; in assay [3] it was 120% (inactive); in assay [4], 86.6% (inactive); in assay [5], 87.4% (inactive); in assay [6] (setting [9]), 80.4%; in assay [6] (setting [10]), 87.4%. In assay [2], the Her2 level was 78% (inactive). The differential viability (reversal) in assay [6] (H69AR cells + 2 uM doxorubicin) was 7% (inactive). The inhibition in assay [7] was -3.29% (inactive); in assay [8], -1.75% (inactive).

Turning to `CCOC(=O)Cc1csc(NC(=O)CSc2nnc(-c3ccncc3)n2Cc2ccco2)n1`, the viability was 107% in assay [1]; 107% (inactive) in assay [3]; 94.1% (inactive) in assay [4]; 97.6% (inactive) in assay [5]; 89.9% in assay [6] (setting [9]); 97.6% in assay [6] (setting [10]). Moreover, the Her2 level in assay [2] was 82.5% (inactive). For the same compound, the differential viability (reversal) in assay [6] (H69AR cells + 2 uM doxorubicin) was 7.66% (inactive). Moreover, the inhibition in assay [7] is -5.14% (inactive); in assay [8] it was 5.24% (inactive).

Consider `CC(NC(=O)NCCCC(=O)O)(C(F)(F)F)C(F)(F)F`, for which the viability in assay [1] is 104%; in assay [3], 104% (inactive); in assay [4] it was 97.6% (inactive); in assay [5] it was 105% (inactive); in assay [6] (setting [9]), 96.5%; in assay [6] (setting [10]), 105%. Further, the Her2 level in assay [2] was 82% (inactive). In addition, the differential viability (reversal) in assay [6] (H69AR cells + 2 uM doxorubicin) was 8.72% (inactive). For the same compound, the values for the inhibition in assay [7] and in assay [8] were -7.53% (inactive) and 1.59% (inactive), respectively.

As to `CN(C)S(=O)(=O)c1ccc(C(=O)N2CCCC2c2nc3ccccc3s2)cc1` (stereo not given), the viability in assay [1] is 98%; in assay [3], 98% (inactive); in assay [4] it was 91.1% (inactive); in assay [5] it was 94.9% (inactive); in assay [6] (setting [9]), 92.9%; in assay [6] (setting [10]) it was 94.9%. Moreover, in assay [2], the Her2 level is 127% (inactive). For the same compound, the differential viability (reversal) in assay [6] (H69AR cells + 2 uM doxorubicin) is 1.97% (inactive). The inhibition in assay [7] was -1.49% (inactive); in assay [8], 3.93% (inactive).

Consider `Cc1cc(NS(=O)(=O)c2ccc(NC(=O)C(C)N3C(=O)c4ccccc4C3=O)cc2)nc(C)n1` (stereo not given), for which the viability is 99% in assay [1]; 99% (inactive) in assay [3]; 112% (inactive) in assay [4]; 97.4% (inactive) in assay [5]; 91.7% in assay [6] (setting [9]); 97.4% in assay [6] (setting [10]). Besides, in assay [2], the Her2 level was 92% (inactive). For the same compound, in assay [6] (H69AR cells + 2 uM doxorubicin), the differential viability (reversal) was 5.72% (inactive). In addition, the results for the inhibition in assay [7] and in assay [8] were -2.89% (inactive) and 5.25% (inactive), respectively.

Regarding `CCCCOC(=O)C1=C(C)Nc2ncnn2C1c1cccc(OC)c1OC` (stereo not given), the viability in assay [1] was 81.5%; in assay [3] it was 81.5% (inactive); in assay [4] it was 95% (inactive); in assay [5], 88.5% (inactive); in assay [6] (setting [9]), 80.7%; in assay [6] (setting [10]) it was 88.5%. In addition, the Her2 level in assay [2] was 65.5% (inactive). Moreover, in assay [6] (H69AR cells + 2 uM doxorubicin), the differential viability (reversal) is 7.84% (inactive). The inhibition is -5.13% (inactive) in assay [7] and -3.33% (inactive) in assay [8].

In the case of `CN1CCN(c2nc3c(c(=O)[nH]c(=O)n3C)n2CCOc2ccccc2)CC1`, the viability in assay [1] is 75.5%; in assay [3], 75.5% (inactive); in assay [4], 80.1% (inactive); in assay [5], 92.2% (inactive); in assay [6] (setting [9]), 91.5%; in assay [6] (setting [10]), 92.2%. Further, the Her2 level in assay [2] was 85.5% (inactive). Moreover, in assay [6] (H69AR cells + 2 uM doxorubicin), the differential viability (reversal) is 0.615% (inactive). For the same compound, the inhibition was -6.49% (inactive) in assay [7] and 2.62% (inactive) in assay [8].

With `CCCCOC(=O)Cn1c(=N)n(CCN2CCOCC2)c2ccccc21`, the viability is 77% in assay [1]; 77% (inactive) in assay [3]; 85.4% (inactive) in assay [4]; 95.5% (inactive) in assay [5]; 79.2% in assay [6] (setting [9]); 95.5% in assay [6] (setting [10]). Further, the Her2 level in assay [2] is 102% (inactive). Moreover, in assay [6] (H69AR cells + 2 uM doxorubicin), the differential viability (reversal) is 16.3% (inactive). The inhibition in assay [7] was -7.47% (inactive); in assay [8], 0.16% (inactive).
